Bioassay records deposited in PubChem by The Scripps Research Institute Molecular Screening Center.
Shown are actives, neighbours in structure and some others; about 1.8% of the full set was active somewhere.
HTRA1 inhibitor – inhibitors of human serine peptidase HTRA1. Q92743. recombinant HTRA1, FP-rhodamine activity-based probe, fluorescence polarization. inhibition, % at 5.96 µM. 340,000 compounds, 0.5% hits. AID 504803; in the data active = inhibition above about 36%
Target sequence (Q92743 whole entry, looked up): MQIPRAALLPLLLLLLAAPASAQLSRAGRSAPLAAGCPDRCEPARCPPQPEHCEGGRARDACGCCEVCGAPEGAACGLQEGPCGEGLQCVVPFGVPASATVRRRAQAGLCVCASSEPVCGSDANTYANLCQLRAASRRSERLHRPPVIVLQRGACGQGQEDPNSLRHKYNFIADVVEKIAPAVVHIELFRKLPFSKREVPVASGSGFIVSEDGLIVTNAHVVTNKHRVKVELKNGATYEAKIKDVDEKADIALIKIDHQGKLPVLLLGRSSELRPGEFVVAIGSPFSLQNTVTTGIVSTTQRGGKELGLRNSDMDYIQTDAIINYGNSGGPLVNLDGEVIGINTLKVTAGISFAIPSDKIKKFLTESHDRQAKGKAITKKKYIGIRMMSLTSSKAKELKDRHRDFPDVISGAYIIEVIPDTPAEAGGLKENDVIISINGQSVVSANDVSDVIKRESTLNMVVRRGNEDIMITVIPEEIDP
SIAE primary – human SIAE inhibition, primary screen | Q9HAT2 | SIAE FP-Rh probe binding, fluorescence polarization | inhibition, % at 9.66 µM | 370,000 compounds, 0.69% hits | AID 1053197;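 active = inhibition above a cutoff: mean of compounds within the control limits plus 3 SD of those, cut at about 17% in these data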
TCR-CD3 inh – inhibitors of human TCR-CD3 interaction. TAMRA-labeled TCR probe fluorescence, biochemical. inhibition, % at 9.4 µM. 360,000 compounds, 0.37% hits. AID 651800;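 note: recombinant mutant TCR 2C K166C tagged with TAMRA read by polarization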
ABHD4 inh – inhibits mouse alpha/beta hydrolase domain 4; Q8VD66; purified mABHD4, FP-Rh probe fluorescence polarization; inhibition, % at 8.92 µM; 370,000 compounds, 0.54% hits; AID 720543;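 active = inhibition exceeding the mean over every tested compound plus 3 SD, cut at about 30% in these data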
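Assay system: mABHD4 protein; medium: HEPES pH 7.0, NaCl, Pluronic buffer; dosing: 8.92 µM, single dose; schedule: 45 min + 60 min at 25 °C; signal: FP readout, ex 525 nm / em 598 nm; read-out: normalized percent inhibition of probe labeling; repeats: single replicate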
DDE Tn6 FP inh – inhibitors of Tn6 peptide binding to human fibrin DD(E) | Fibrin DD(E) TRITC-Tn6 fluorescence polarization displacement | inhibition, % at 8.3 µM | 370,000 compounds, 0.21% hits | AID 720509;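 active = inhibition above a per-campaign cutoff: mean of compounds within control limits plus 3 SD, cut at about 15% in these data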
Tn7 DDE FP – disrupts Tn7 cyclic peptide binding to fibrin D-Dimer-E complex | P02675 | FP displacement of FITC-Tn7 peptide from fibrin DD(E); 0% = median of compound wells per plate | inhibition, % at 8.3 µM | 370,000 compounds, 0.13% hits;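 active = inhibition above the mean of compounds falling within the control limits plus 3 SD of them, cut at about 14% in these data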
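System: human fibrin DD(E); quantity: Fibrin-DD(E) at 2 µM final; also added: fluorescent Tn7 probe at 0.1 µM; compound dosing: single nominal test concentration of 8.3 µM per compound; schedule: 10 min preincubation, 3 h with tracer, room temperature; detection: fluorescence polarization of the labelled Tn7 tracer; repeats: one replicate per compound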
HTRA1 conf – HTRA1 (human) inhibition, confirmation. inhibition, % at 5.96 µM. AID 540248. 1,600 compounds, 66% hits. recombinant HTRA1, FP-rhodamine activity-based probe, fluorescence polarization. shares compounds with HTRA1 inhibitor;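 active = mean inhibition over three repeats above a set limit taken from the earlier primary screen, cut at about 37% in these data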;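 note: inhibitors block probe binding so polarization drops and inhibition rises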
BSA TAMRA ctr – counter-screen for TCR-CD3 interaction inhibitors: BSA probe | shares compounds with TCR-CD3 inh | 1,200 compounds, 10% hits | inhibition, % at 9.4 µM | TAMRA-labeled BSA probe fluorescence counterscreen; in the data active = inhibition above about 23%
TCR-CD3 inh conf – confirmation of human TCR-CD3 interaction inhibitors. shares compounds with TCR-CD3 inh. TAMRA-labeled TCR probe fluorescence binding assay. inhibition, % at 9.4 µM. 1,200 compounds, 48% hits. AID 652036
Tn7 DDE conf – DD(E)-Tn7 binding inhibition, FP confirmation; 460 compounds, 5% hits; FP displacement of TRITC-Tn7 peptide from DD(E); 0% set at plate's compound-well median; inhibition, % at 8.3 µM; shares compounds with Tn7 DDE FP;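 active = inhibition above the campaign cutoff, the mean of compounds within control limits plus 3 SD, cut at about 14% in these data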;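 note: displacers lower polarization since freed probe rises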
DDE Tn7 FP ctr – DD(E)-Tn7 binding inhibition, counter-screen | AID 720633 | fibrin DD(E), TRITC-Tn7 probe displacement, fluorescence polarization | shares compounds with Tn7 DDE FP | 460 compounds, 3% hits | inhibition, % at 8.3 µM;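 active = inhibition above the cutoff, the mean of compounds lying between the control bounds plus 3 SD of those compounds, cut at about 17% in these data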
DDE Tn6 FP ctr – counter-screen hit for Tn6 peptide-fibrin DD(E) binding disruption; TRITC-Tn6 fluorescence polarization displacement; 0% = median of compound wells, not DMSO; shares compounds with DDE Tn6 FP inh; AID 720621; 680 compounds, 2% hits; inhibition, % at 8.3 µM;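 active = inhibition above the mean of test compounds lying between the control limits plus 3 SD of those, cut at about 14% in these data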
Tn6 DDE conf – confirmation of inhibitors of Tn6 binding to human fibrin DD(E); shares compounds with DDE Tn6 FP inh; FP displacement of TRITC-Tn6 peptide from DD(E); 0% = per-plate median of test wells; inhibition, % at 8.3 µM; 680 compounds, 10% hits; AID 720631;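 active = inhibition above the mean of compounds lying within the control limits plus 3 SD, cut at about 16% in these data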
ABHD4 confirm – ABHD4 (mouse) inhibition, FP confirmation | shares compounds with ABHD4 inh | purified mABHD4, FP-Rh probe fluorescence polarization | inhibition, % at 8.92 µM | 1,800 compounds, 55% hits;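 active = mean inhibition across replicates above the hit cutoff set in the primary screen, cut at about 30% in these data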
SIAE inh conf – human SIAE inhibition, confirmation; SIAE FP-Rh activity-based probe, fluorescence polarization; shares compounds with SIAE primary; AID 1117263; inhibition, % at 9.66 µM; 2,300 compounds, 13% hits;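 active = mean inhibition of the replicates above the hit cutoff set in the primary screen, cut at about 17% in these data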;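 note: inhibitors lower polarization as more probe stays unbound to SIAE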
Each line names hits and unclear results; the compound was inactive in the other large screens (follow-up assays come after a bar, where shown). Cut-off read from the data, not from the text of the source, unless noted: active = inhibition above about 19%; inactive = the rest.

Cc1ccc2nc(-c3ccc(Cl)cc3)c(Cc3ccsc3)n2c1	none (no result: HTRA1 inhibitor)
O=C1CC(N2CCCN(Cc3ccccc3)CC2)=NC(=O)N1c1ccc(Br)cc1	none (no result: HTRA1 inhibitor, TCR-CD3 inh)
CCOc1cccc(CNc2ccc(O)cc2)c1OCc1ccc(Cl)cc1	HTRA1 inhibitor 49, SIAE primary 29, ABHD4 inh 41, DDE Tn6 FP inh 15 | HTRA1 conf inactive | ABHD4 confirm 36 | SIAE inh conf inactive
CN=c1scc(C)n1/N=C/c1ccc(O)c(O)c1O	HTRA1 inhibitor 39, SIAE primary 19, TCR-CD3 inh 53, ABHD4 inh 41 | HTRA1 conf 60 | BSA TAMRA ctr inactive | TCR-CD3 inh conf 65 | ABHD4 confirm inactive | SIAE inh conf inactive
CCOc1ccccc1CNc1ccc(O)cc1	HTRA1 inhibitor 61, SIAE primary 34, TCR-CD3 inh 21, ABHD4 inh 57 | HTRA1 conf inactive | BSA TAMRA ctr inactive | TCR-CD3 inh conf inactive | SIAE inh conf inactive
CN1C2=N[C@@H](c3cccc(C(F)(F)F)c3)CC(=O)N2/C(=C\c2ccccc2)[C@H]1c1ccccc1	none (no result: HTRA1 inhibitor, TCR-CD3 inh)
Cc1ccc(S(=O)(=O)N2CCC(O)(c3cccnc3)CC2)cc1	none
Cc1ccc(C(=O)N/N=C/c2c(O)ccc3ccccc23)cn1	HTRA1 inhibitor 62, SIAE primary 21 | HTRA1 conf 49 | SIAE inh conf inactive
Cc1ccc(C)c(N=Cc2cc3c(cc2[N+](=O)[O-])OCO3)c1	HTRA1 inhibitor 48, SIAE primary 27, ABHD4 inh 50 | HTRA1 conf inactive | ABHD4 confirm 45
CCN(CC)c1ccc(C(=C2C=CC(=[N+](CC)CC)C=C2)c2ccc(N(CC)CC)cc2)cc1	HTRA1 inhibitor 83, SIAE primary 40, TCR-CD3 inh 39, ABHD4 inh 110, DDE Tn6 FP inh 84 | HTRA1 conf 86 | BSA TAMRA ctr 40 | TCR-CD3 inh conf 40 | ABHD4 confirm 125
CC(C)c1ccc(C2NC(=O)c3ccccc3O2)cc1 (stereo not drawn)	none
CCOc1ccc(NC(=O)CCC(=O)c2ccc(OC)cc2)cc1	none
Cn1cc(C(=O)N/N=C/c2c(O)ccc3ccccc23)ccc1=O	HTRA1 inhibitor 62, SIAE primary 30, TCR-CD3 inh 38, ABHD4 inh 31 | HTRA1 conf 42 | BSA TAMRA ctr inactive | TCR-CD3 inh conf 24 | ABHD4 confirm 30 | SIAE inh conf inactive
O=C(Cc1ccccc1)NCC(=O)N1CCN(c2ccccc2)CC1	none
CCC(=O)NC(c1ccc(Cl)cc1Cl)c1ccc2cccnc2c1O (stereo not drawn)	HTRA1 inhibitor 74, SIAE primary 19 | HTRA1 conf 73 | SIAE inh conf inactive
COC(CN(C)S(=O)(=O)c1cc2c3c(c1)CCC(=O)N3CCC2)OC	none
Cc1cc[n+](CC(=O)c2ccc(NC(=O)c3ccccc3)cc2)c2ccccc12	none
CN(C)c1ccc(N/C=C/C(=O)c2ccco2)cc1	HTRA1 inhibitor 47, ABHD4 inh 44 | HTRA1 conf inactive | ABHD4 confirm inactive
Oc1ccc(NCc2ccccc2OCc2ccccc2F)cc1	HTRA1 inhibitor 63, SIAE primary 34, ABHD4 inh 49 | HTRA1 conf inactive | ABHD4 confirm 50 | SIAE inh conf inactive
COc1ccc(OC)c(-c2oc3ccccc3c(=O)c2O)c1	none
O=C(N/N=C/c1ccc(O)c2ncccc12)c1cccc(Br)c1	HTRA1 inhibitor 67, SIAE primary 29 | HTRA1 conf 59 | SIAE inh conf inactive
COc1cccc(/C=C/C(=O)OCC(=O)NCCNC(=O)COC(=O)/C=C/c2cccc(OC)c2)c1	none
O=C1c2ccccc2C(=O)c2c1cccc2N1CCCC1	HTRA1 inhibitor 45, ABHD4 inh 33 | HTRA1 conf 49 | ABHD4 confirm 57
CCCCn1c(=O)[nH]c2nc3cc(N)ccc3nc2c1=O	HTRA1 inhibitor 42, SIAE primary 31, TCR-CD3 inh 21, ABHD4 inh 68, Tn7 DDE FP 25 | HTRA1 conf 37 | Tn7 DDE conf inactive | DDE Tn7 FP ctr inactive | ABHD4 confirm 44 | SIAE inh conf inactive
C[C@@H]1CN([C@H](C)CO)C(=O)CCCn2nncc2CO[C@H]1CN(C)Cc1cccc(C(F)(F)F)c1	none
Cc1cccc(NC(=O)c2cccc(C(=O)Nc3cccc(C)c3)n2)c1	none
Cc1[nH]n(-c2ncc(-c3ccccc3)s2)c(=O)c1C(c1ccc(Br)cc1)C(C#N)C#N (stereo not drawn)	HTRA1 inhibitor 39, SIAE primary 24, ABHD4 inh 51 | HTRA1 conf inactive | ABHD4 confirm 43 | SIAE inh conf inactive
CC(C)(C)c1ccc(O)c(N=Cc2cc3c(cc2[N+](=O)[O-])OCO3)c1	HTRA1 inhibitor 39, ABHD4 inh 49 | HTRA1 conf inactive | ABHD4 confirm 40
N#C/C(=C\c1ccc(O)c(O)c1)C(=O)NCCc1ccccc1	HTRA1 inhibitor 71, ABHD4 inh 51 | HTRA1 conf 93 | ABHD4 confirm 33
Cc1cccc2sc(NNC(=O)c3cc(=O)c4ccccc4o3)nc12	HTRA1 inhibitor 38, ABHD4 inh 30 | HTRA1 conf 64 | ABHD4 confirm 44
